# Compound activity as filed in PubChem.
# Only some compounds are listed: those with a hit (about 2% of all), similar ones and a draw of the others.
# SR-BI HDL uptake = blocks mouse SR-BI lipid uptake from DiI-HDL. Q61009. hit rate 0.96% among 320,000. inhibition, % at 12.5 µM. ldlA[mSR-BI] CHO cells, DiI-HDL uptake fluorescence, 3 h;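 active = mean replicate inhibition of at least 70% and a set share of replicates each scoring 70 or more; inconclusive = meets just one of the two criteria; inactive = fails both criteria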;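 also: 0% = median of neutral control wells and 100% = median of positive control wells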
# Target sequence (Q61009 whole entry, looked up): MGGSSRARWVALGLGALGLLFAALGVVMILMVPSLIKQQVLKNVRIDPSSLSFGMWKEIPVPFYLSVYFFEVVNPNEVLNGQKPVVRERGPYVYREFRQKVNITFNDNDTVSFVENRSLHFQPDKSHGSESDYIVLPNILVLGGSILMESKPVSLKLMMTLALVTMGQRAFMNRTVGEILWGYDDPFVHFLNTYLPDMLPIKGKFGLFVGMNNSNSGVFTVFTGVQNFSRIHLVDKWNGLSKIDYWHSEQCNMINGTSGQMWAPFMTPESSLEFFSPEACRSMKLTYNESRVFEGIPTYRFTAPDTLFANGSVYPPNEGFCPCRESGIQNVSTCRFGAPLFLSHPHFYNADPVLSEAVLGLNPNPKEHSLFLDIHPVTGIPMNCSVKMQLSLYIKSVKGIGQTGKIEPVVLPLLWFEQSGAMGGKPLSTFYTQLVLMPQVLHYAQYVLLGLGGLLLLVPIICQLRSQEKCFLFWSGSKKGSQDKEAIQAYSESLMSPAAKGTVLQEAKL
# CDK5 p35 inh = inhibitors of human CDK5/p35 kinase; Q00535+Q15078; Recombinant CDK5/p35, ADP-Glo luminescence, 60 min; inhibition, % at 10 µM; hit rate 0.01% among 330,000; AID 488839;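 active = highest replicate inhibition of at least 50% and at least 75% of replicates reaching 50%; inconclusive = only one of the two criteria met; inactive = both criteria failed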;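 also: plate controls were DMSO neutral control for no effect and GW8510 at 10 µM for full effect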
# dFosB act = activators of mouse delta FosB homodimer | P13346 | purified delta FosB, TAMRA-CDK5 oligo fluorescence polarization; percent of positive-control signal above neutral wells | activation, % at 25 µM | hit rate 0.99% among 340,000;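 active = mean activation above about 17%, with every replicate also reaching it, limit read from the data, passing the limit was not always enough; inconclusive = only one of the two conditions met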
# SR-BI DiI-HDL act = activators of SR-BI mediated HDL lipid uptake. CHO ldlA[mSR-BI] cells, DiI-HDL uptake fluorescence, 3 h; 100 = double the neutral-control signal. activation, % at 12.5 µM. hit rate 0.096% among 320,000. AID 504775;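 active = mean replicate activation of at least 60% and every replicate at or above 60%; inconclusive = mean or all-replicate condition met, but not both; inactive = mean below 60% and not all replicates reaching 60%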;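 also: 0% = median plate neutral-control signal and 100% = twice that signal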
#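 system = CHO ldlA[mSR-BI] cells, LDL receptor-null, SR-BI overexpressing | medium = Ham's F12 with 0.5% BSA, HEPES 25 mM, pH 7.4 | probe or stimulus = DiI-HDL 10 µg/mL | compound dosing = single-point compound dose | incubation = compound exposure 3 h, 37 °C | technique = DiI fluorescence, bottom read | read-out = cell-associated DiI fluorescence as measure of HDL uptake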
# Numbers without * were called inactive; ? = inconclusive; · = no result shown.
SMILES,SR-BI HDL uptake,CDK5 p35 inh,dFosB act,SR-BI DiI-HDL act
O=C(Nc1ccc(OC(F)F)cc1)c1ncc(Cl)c(Cl)c1Cl,-2.5,1.0,-3.6,2.5
O=C(Nc1ccc(-c2csc(Nc3ccc(Cl)cc3)n2)cc1)c1ccccc1,92.8*,-1.4,3.1,-92.8
CC(C)(C)CC(=O)Nc1cc2c3c(c1)CCN3C(=O)CC2,22.5,1.2,3.1,-22.5
Cc1ccc(S(=O)(=O)N2CCN(CC(=O)NCC3(N4CCOCC4)CCCCC3)CC2)cc1,-1.4,0.5,-3.2,1.4
CCOC(=O)c1sc(-c2ccccc2)cc1NC(=O)Nc1ccc([N+](=O)[O-])cc1,78.0*,0.3,-2.4,-78.0
Nc1ccc(C(=O)n2c3ccccc3c3ccccc32)cc1,90.8*,0.4,5.6,-90.8
O=C(COc1ccccc1)Nc1ccccc1N1CCN(c2ccc(F)cc2)CC1,80.0*,-0.2,0.4,-80.0
COc1ccc(C(=O)NCC(=O)N/N=C/C(C)=C/c2ccccc2)cc1OC,40.7,0.4,-4.3,-40.7
CCOc1cc(NC(=S)Nc2ccccc2)c(OCC)cc1NC(=O)c1ccc(OC)cc1,88.8*,1.1,-1.9,-88.8
O/N=C/c1ccc2ccccc2n1,-81.6,-1.7,-4.5,81.6*
Cc1[nH]n(-c2ccccc2)c(=O)c1N=Nc1cccc([N+](=O)[O-])c1,43.0,-0.1,2.6,-43.0
COc1ccc(CCNC(=O)CCCn2c(=O)c3cccn3c3cccnc32)c(OC)c1,71.3*,1.6,-1.7,-71.3
Cc1cccn2c(CNCCc3ccco3)c(C(=O)N3CCOCC3)nc12,-28.6,0.7,-8.8,28.6
COc1cccc(NC(=O)N2CCN(c3nc(-c4cccc(OC)c4)cs3)CC2)c1,·,-2.3,1.0,·
O=C(c1ccc(-c2cccc([N+](=O)[O-])c2)o1)N1CCN(c2ccc([N+](=O)[O-])cc2)CC1,71.1*,1.2,-5.9,-71.1
COc1cc(C(=O)Nc2ccc(NC(C)=O)cc2)ccc1OCc1ccccc1,78.2*,-1.6,2.2,-78.2
CC(CCC(=O)NN)C1CCC2C3CCC4CC(O)CCC4(C)C3CCC12C (stereo not drawn),-23.1,-0.6,0.0,23.1
CC(C)(C)c1ccc(OCCCC(=O)NNC(=O)c2ccccc2O)cc1,120.0*,1.2,-3.7,-119.9
Cc1ccc(C(=O)N/C(=C/c2ccc(-c3cccc([N+](=O)[O-])c3)o2)C(=O)NC(C)C)cc1,83.3*,-0.5,-8.5,-83.3
Nc1ccc2ncccc2c1N,-15.3,0.0,-5.1,15.3
CCn1cc(C(=O)NCCc2ccccc2)c(=O)c2cc(S(=O)(=O)N3CCCC3)ccc21,72.9*,-6.5,-19.5,-72.9
O=C(Nc1ccc(-c2nnc3n2CCCCC3)cc1)c1cc2ccccc2o1,15.2,1.1,-8.6,-15.2
COc1ccc(CCNC(=O)c2ccc(CNS(=O)(=O)c3cccc(Cl)c3)cc2)cc1OC,80.8*,-1.2,-3.5,-80.8
CN1OC[C@@H]2CN(Cc3ccccc3)[C@H](c3cccc(-c4ccc(C#N)cc4)c3)C[C@@H]21,15.1,-0.1,-14.6,-15.1
Cc1ccc(C(=O)NNC(=O)c2ccc3ccccc3c2O)cc1,111.1*,-0.3,0.6,-111.1
SMILES,SR-BI HDL uptake,CDK5 p35 inh,dFosB act,SR-BI DiI-HDL act
C/C(=N\NC(N)=S)c1ccc(Cl)s1,79.2*,3.6,2.8,-79.2
Cc1ccc(CCNC(=O)Cn2ncc3c([nH]c4ccccc43)c2=O)cc1,-4.1,-1.5,6.3,4.1
O=C(NNc1ncnc2sccc12)c1ccc(Cl)cc1,-2.7,1.0,0.4,2.7
CCC(=O)N1CCN(c2ccccc2NC(=S)NC(=O)c2cccc([N+](=O)[O-])c2)CC1,70.4*,-3.1,-6.5,-70.4
COc1ccc(C(=O)c2c(-c3ccc(OC)cc3)oc3ccc(-c4cc(OC)c(OC)c(OC)c4)cc23)cc1,73.3*,-0.7,-3.8,-73.3
Cc1cc(=O)oc2c(C)c(OC(C)C(=O)Nc3ccc(N4CCC(C)CC4)cc3)ccc12 (stereo not drawn),47.3,-7.1,8.9,-47.3
O=C(CSCc1ccccc1)N=Nc1c(O)[nH]c2ccccc12,-32.1,2.4,5.0,32.1
CCCCN(C(=O)c1cccc(S(=O)(=O)N2CCCC2)c1)c1c(N)n(CCC)c(=O)[nH]c1=O,-70.1,-1.7,7.7,70.1*
O=C(N/N=C/c1cccc(Cl)c1)C1CCCC1,-11.7,-0.1,3.6,11.7
COC(=O)c1cc(NC(=O)CC2Oc3ccccc3NC2=O)cc(C(=O)OC)c1 (stereo not drawn),23.9,-0.1,-16.8,-23.9
CC(C)=CCCC1(C)C=Cc2c(c(C)cc3c2[nH]c2cc(O)ccc23)O1 (stereo not drawn),106.6*,-0.4,-2.0,-106.6
O=C(N/N=C/c1cc(Br)cc(Br)c1O)c1cccc(N2CCCC2=O)c1,131.5*,0.6,-16.5,-131.5
COCCCn1c(SCC(=O)Nc2ccc(NC(=O)c3ccco3)c(OC)c2)nc2ccccc2c1=O,73.6*,-1.2,6.0,-73.6
NS(=O)(=O)Oc1ccccc1,-29.7,-2.4,3.7,29.7
CCOC(=O)c1cc(C(=O)Nc2sc3c(c2C#N)CCCC3)nn1C,76.3*,0.9,5.9,-76.3
O=C(Nc1ccc(-c2csc(Nc3cccc(C(F)(F)F)c3)n2)cc1)c1cc([N+](=O)[O-])cc(C(F)(F)F)c1,91.9*,-0.7,-5.2,-91.9
CC(Oc1ccc(C(=O)c2ccccc2)cc1)C(=O)Nc1ccc(S(N)(=O)=O)cc1 (stereo not drawn),-11.0,-0.4,-10.1,11.0
Cc1ccc(C)c(S(=O)(=O)N2CCCCC2CCNC(=O)C(=O)NC2CC2)c1 (stereo not drawn),8.6,0.3,1.7,-8.6
Cc1cc(N2CCN(C(=O)Nc3ccc(F)cc3F)CC2)c2ccccc2n1,-3.6,1.4,-9.4,3.6
CCc1cccc(NC(=O)CCc2nc3sc4c(c3c(=O)[nH]2)CCCC4)c1,-10.4,-2.7,-11.4,10.4
O=C(Nc1ccc(N2CCCCCC2)cc1)c1cccc(S(=O)(=O)N2CCOCC2)c1,71.0*,-1.8,2.2,-71.0
COc1ccc(CCNC(=O)c2ccc(CNS(=O)(=O)c3cc(C)ccc3C)cc2)cc1OC,78.9*,0.4,-5.9,-78.9
CC(=O)Nc1ccc(S(=O)(=O)NCCCc2ccccc2)cc1,1.3,0.0,2.8,-1.3
Cc1cc(=O)[nH]c2cc(O)ccc12,-41.7,1.5,-3.2,41.7
CC(C)(O)/C=C/C[C@](C)(O)C1CC[C@]2(C)C1[C@H](O[C@H]1O[C@@H](CO)[C@H](O)[C@@H](O)[C@@H]1O)CC1[C@@]3(C)CC[C@H](O)C(C)(C)C3[C@@H](O)C[C@]12C (stereo partly drawn),-17.0,-2.6,0.8,17.0
CCOC(=O)C1=C(c2ccccc2)NC(=S)NC1C (stereo not drawn),71.7*,-1.9,-7.9,-71.7
CCN(CC)S(=O)(=O)c1ccc(C(=O)NCCc2cc3c(OC)ccc(OC)c3[nH]c2=O)cc1,88.6*,-0.3,-6.2,-88.6
COc1cc(/C=C/C(=O)OCC(=O)N2CCCC2)cc(OC)c1OC,5.4,-2.9,-4.1,-5.4
